Data on 4 compounds can be found in ChEMBL document CHEMBL4823318, “Kinetic and structural investigations of novel inhibitors of human epithelial 15-lipoxygenase-2” (Bioorg Med Chem, 2021).

Bounds are passed on as bounds.

Broadly, the IC50 is the concentration that inhibits the measured activity by half.

Data set [1] addresses T1, Polyunsaturated fatty acid lipoxygenase ALOX15B (Homo sapiens) (UniProt O15296).
T1 sequence (whole entry): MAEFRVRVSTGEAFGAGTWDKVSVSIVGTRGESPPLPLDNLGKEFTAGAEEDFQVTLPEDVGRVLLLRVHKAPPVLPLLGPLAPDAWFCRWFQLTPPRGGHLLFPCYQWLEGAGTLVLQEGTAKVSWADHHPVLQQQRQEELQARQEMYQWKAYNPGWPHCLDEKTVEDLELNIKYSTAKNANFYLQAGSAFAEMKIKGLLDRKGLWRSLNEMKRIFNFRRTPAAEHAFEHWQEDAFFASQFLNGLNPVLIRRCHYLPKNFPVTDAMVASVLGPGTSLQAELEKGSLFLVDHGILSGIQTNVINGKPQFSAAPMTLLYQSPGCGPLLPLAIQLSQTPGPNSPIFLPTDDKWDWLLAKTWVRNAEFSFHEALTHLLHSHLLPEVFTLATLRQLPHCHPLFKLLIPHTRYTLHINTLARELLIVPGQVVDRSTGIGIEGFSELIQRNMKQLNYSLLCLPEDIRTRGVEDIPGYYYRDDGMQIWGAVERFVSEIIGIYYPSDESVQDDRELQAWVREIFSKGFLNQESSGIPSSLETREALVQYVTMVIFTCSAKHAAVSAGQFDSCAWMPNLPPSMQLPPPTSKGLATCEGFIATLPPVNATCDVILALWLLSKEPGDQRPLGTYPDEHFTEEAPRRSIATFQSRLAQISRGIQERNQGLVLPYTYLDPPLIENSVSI
The experiment in a line: Competitive inhibition of human 15-LOX-2 assessed as equilibrium dissociation constant from catalytic site by measuring 15-HpETE by Dixon plots and Dixon replots analysis. A digest of the protocol:
(§1)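 Steady-state kinetics with h15-LOX-2 at 23 °C in stirred 25 mM HEPES pH 7.5, 0.01% Triton X-100, with 0.7–20 μM AA, reaction started by adding enzyme. Initial rates at varied inhibitor levels were fit to Henri-Michaelis-Menten for Vmax and Km. Slopes from Dixon plots (1/v vs [I]) were replotted against 1/[S]. Kic = (Km/Vmax)/replot slope; Kiu = (1/Vmax)/replot y-intercept.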

In data set [2] the target is T2, Polyunsaturated fatty acid lipoxygenase ALOX8 (Mus musculus, UniProt O35936).
T2 sequence (O35936 whole entry): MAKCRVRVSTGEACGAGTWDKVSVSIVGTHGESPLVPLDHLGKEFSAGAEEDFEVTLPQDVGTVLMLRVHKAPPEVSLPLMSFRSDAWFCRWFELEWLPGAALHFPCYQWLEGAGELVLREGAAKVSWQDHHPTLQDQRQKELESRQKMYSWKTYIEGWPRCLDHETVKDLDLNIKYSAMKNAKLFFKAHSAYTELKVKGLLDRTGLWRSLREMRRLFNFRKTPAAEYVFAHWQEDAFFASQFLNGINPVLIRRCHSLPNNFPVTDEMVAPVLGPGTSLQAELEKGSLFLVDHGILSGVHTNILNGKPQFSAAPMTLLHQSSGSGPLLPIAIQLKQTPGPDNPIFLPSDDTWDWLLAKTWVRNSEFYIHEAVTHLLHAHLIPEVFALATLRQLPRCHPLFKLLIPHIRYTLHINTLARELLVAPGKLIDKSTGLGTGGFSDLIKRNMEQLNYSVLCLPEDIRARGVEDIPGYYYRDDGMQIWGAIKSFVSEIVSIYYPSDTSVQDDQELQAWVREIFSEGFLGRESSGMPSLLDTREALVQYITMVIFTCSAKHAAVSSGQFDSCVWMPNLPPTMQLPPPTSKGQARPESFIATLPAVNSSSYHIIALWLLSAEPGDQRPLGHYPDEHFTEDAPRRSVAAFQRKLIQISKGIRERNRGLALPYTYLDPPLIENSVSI
The experiment in a line: Inhibition of mouse 15-LOX2 assessed as enzymatic rate using arachidonic acid as substrate by UV/Vis spectrophotometric analysis.

The species named for data set [3] is Homo sapiens. The experiment in a line: Selectivity ratio of IC50 for inhibition of human 15-LOX-1 to IC50 for inhibition of human 15-LOX-2. Put shortly: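 h15-LOX-1 (~60 nM total protein) was run at 23 °C, stirred, in 25 mM HEPES pH 7.5, 0.01% Triton X-100 and 10 μM AA. Diene product was read at 234 nm. Inhibition at 25 μM inhibitor was taken against the DMSO rate, in duplicate.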

For data set [4], the species on record is Homo sapiens. The data set can be described thus: Selectivity ratio of IC50 for inhibition of human 12-LOX to IC50 for inhibition of human 15-LOX-2. A digest of the protocol:
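Conjugated diene formation was followed at 234 nm. Rates were compared with the DMSO control at a single 25 μM inhibitor concentration, in duplicate.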

For a further data set, the system named is HEK-293T. The data set can be described thus: Cytotoxicity against human HEK293T cells expressing human 15-LOX-2 at 10 uM measured after 1 hr by cell survival assay. It is filed as cell-based. A digest of the protocol:
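HEK293T cells stably overexpressing h15-LOX-2 were kept in MEM with 10% FBS, 2 mM glutamine, penicillin/streptomycin and 640 ug/ml G418. Cells were exposed to 0.2% DMSO, 10 μM or 20 μM inhibitor for 1 h. Medium was then replaced and cells were checked daily for death.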

The species named for data set [5] is Homo sapiens. The experiment in a line: Selectivity ratio of IC50 for inhibition of human 5-LOX to IC50 for inhibition of human 15-LOX-2.
For data set [6], the species on record is Homo sapiens. The experiment in a line: Selectivity ratio of IC50 for inhibition of human COX2 to IC50 for inhibition of human 15-LOX-2. A digest of the protocol:
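Ovine COX-1 or human recombinant COX-2 (~3 μg) was used in 0.1 M Tris-HCl pH 8.0 with 5 mM EDTA, 2 mM phenol and 1 μM hemin at 37 °C. Inhibitor was preincubated with enzyme for 5 min, then ~100 μM AA was added. O2 consumption was recorded with an oxygen electrode, and rates were compared to the DMSO control, in duplicate.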

Data set [7] is filed under the species Homo sapiens. The experiment in a line: Selectivity ratio of IC50 for inhibition of ovine COX1 to IC50 for inhibition of human 15-LOX-2.
Data set [8] deals with Prostaglandin G/H synthase 1 (Ovis aries) (UniProt P05979). The data set can be described thus: Inhibition of ovine COX-1 assessed as enzymatic rate using arachidonic acid as substrate by oxygen electrode measurement of oxygen consumption.
The target in data set [9] is T1, Polyunsaturated fatty acid lipoxygenase ALOX15B (Homo sapiens). The data set can be described thus: Uncompetitive inhibition of human 15-LOX-2 assessed as equilibrium dissociation constant from secondary site by measuring 15-HpETE by Dixon plots and Dixon replots analysis. Put shortly:
as §1

Take `FC(F)(F)c1ccc(CSc2nccn2-c2ccccc2)cc1`: the Kic in data set [1] is 0.7 µM. Besides, the IC50 in [2] is more than 50 µM; in [8], more than 100 µM. Besides, the Ratio IC50 in the data set listed under Homo sapiens [3], in the data set filed under Homo sapiens [4], in the data set filed under Homo sapiens [5], in the data set filed under Homo sapiens [6] and in the data set filed under Homo sapiens [7] was more than 50 throughout. The Activity entry in the data set on HEK-293T is “Non-Toxic”.
`Brc1ccc(CSc2nccn2-c2ccccc2)cc1`: the concentration for half-maximal inhibition (IC50) in [2] is more than 50 µM; in data set [8], more than 100 µM. In the data set with HEK-293T, the Activity entry was “Non-Toxic”.
In the case of `Cc1ccc(CSc2ncn(-c3ccccc3)n2)cc1`, the Activity result in the data set with HEK-293T is “Non-Toxic”.
For the compound `CCc1ccc(CSc2nccn2-c2ccccc2)cc1`, the Kic in data set [1] was 0.9 µM. Also, the Kiuc in data set [9] is 3.4 µM. Further, the IC50 in [2] is more than 50 µM; in [8], more than 100 µM. Besides, the Ratio IC50 in the data set filed under Homo sapiens [3], in the data set filed under Homo sapiens [4], in the data set listed under Homo sapiens [5], in the data set listed under Homo sapiens [6] and in the data set listed under Homo sapiens [7] was more than 50 in each case. Further, in the data set on HEK-293T, the Activity result is “Non-Toxic”.
